Rows were chosen to be rich in hits. Some 2.9% of all compounds tested hit in one or more screens of this group.
ATG4B inh – inhibitors of human ATG4B cysteine protease | ATG4B cleavage of LC3-PLA2, NBD-HPC fluorescence, 1 h | inhibition, % at 8.33 µM | hit rate 0.51% among 340,000; in the data active means inhibition above about 40%
SIAE inh – blocks human sialic acid acetylesterase; Q9HAT2; SIAE FP-Rh probe binding, fluorescence polarization; inhibition, % at 9.66 µM; hit rate 0.69% among 370,000; AID 1053197;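 active means inhibition above a cutoff: mean of compounds within the control limits plus 3 SD of those, cut at about 17% in these data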
PRMT1 inh – inhibitors of human PRMT1 | Q99873 | recombinant PRMT1, activity-based probe fluorescence polarization | inhibition, % at 2.79 µM | hit rate 1.3% among 370,000;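 active means inhibition above about 21% made by adding two undisclosed values, limit read from the data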
TCR-CD3 inh – inhibitors of human TCR-CD3 interaction | hit rate 0.37% among 360,000 | inhibition, % at 9.4 µM | TAMRA-labeled TCR probe fluorescence, biochemical | AID 651800; in the data active means inhibition above about 19%;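 further: recombinant mutant TCR 2C K166C tagged with TAMRA read by polarization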
ABHD4 inh – inhibitors of mouse ABHD4; Q8VD66; purified mABHD4, FP-Rh probe fluorescence polarization; inhibition, % at 8.92 µM; hit rate 0.54% among 370,000;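 active means inhibition exceeding the mean over every tested compound plus 3 SD, cut at about 30% in these data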
Target sequence (Q8VD66 whole entry, looked up): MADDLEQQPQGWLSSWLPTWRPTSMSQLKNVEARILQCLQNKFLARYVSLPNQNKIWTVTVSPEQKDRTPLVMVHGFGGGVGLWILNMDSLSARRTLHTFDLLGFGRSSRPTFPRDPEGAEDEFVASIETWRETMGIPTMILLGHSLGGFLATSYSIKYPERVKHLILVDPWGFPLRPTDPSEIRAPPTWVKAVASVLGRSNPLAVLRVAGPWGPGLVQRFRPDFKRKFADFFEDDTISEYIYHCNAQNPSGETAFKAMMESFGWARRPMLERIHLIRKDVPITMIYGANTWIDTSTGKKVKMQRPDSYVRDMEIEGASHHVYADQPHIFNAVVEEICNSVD
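Assay system: mABHD4 protein; medium: HEPES pH 7.0, NaCl, Pluronic buffer; dosing: 8.92 µM, single dose; schedule: 45 min + 60 min at 25 °C; signal: FP readout, ex 525 nm / em 598 nm; read-out: normalized percent inhibition of probe labeling; repeats: single replicate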
HTRA1 inhibitor – inhibitors of human serine peptidase HTRA1. Q92743. recombinant HTRA1, FP-rhodamine activity-based probe, fluorescence polarization. inhibition, % at 5.96 µM. hit rate 0.5% among 340,000; in the data active means inhibition above about 36%
Each line names hits and unclear results; the compound was inactive in the other large screens.

N[C@H]1CC[C@@H]2SC[C@@H](C(=O)O)N2C1=O	none (no result: ATG4B inh, TCR-CD3 inh, HTRA1 inhibitor)
O=[N+]([O-])c1cc(C(F)(F)F)ccc1N1CCCC(O)C1 (centres undefined)	none
COc1ccc2cc3[n+](cc2c1O)CCc1cc2c(cc1-3)OCO2	SIAE inh 20, TCR-CD3 inh 25, ABHD4 inh 31 (no result: ATG4B inh, HTRA1 inhibitor)
CC(C)CNC(=O)C1CSCCS(=O)(=O)N1Cc1ccc(F)cc1 (centres undefined)	none (no result: ATG4B inh, TCR-CD3 inh, HTRA1 inhibitor)
Cn1ccc2c(-c3ccc(F)nc3)cc3c(c21)C1CCC3C1 (centres undefined)	PRMT1 inh 23 (no result: ATG4B inh, HTRA1 inhibitor)
COc1ccc(OCC(=O)Sc2ccc(C)cc2)cc1	PRMT1 inh 33
O=C(NC1CCCCN(Cc2cccc(C(F)(F)F)c2)C1=O)c1cccc(F)c1 (centres undefined)	none (no result: ATG4B inh, TCR-CD3 inh, HTRA1 inhibitor)
Cc1nc2ccc(S(=O)(=O)NCC(=O)N(C)Cc3ccccc3F)cc2s1	none (no result: ATG4B inh, TCR-CD3 inh, HTRA1 inhibitor)
O=C(CN1C2=NCCN2c2ccccc21)c1ccc2c(c1)OCO2	SIAE inh 20
COc1ccc(/C=C2\SC(=S)N(CC(=O)OCC(=O)Nc3ccc(C)cc3Cl)C2=O)cc1	PRMT1 inh 21
O=C(C1CC1)N1CCc2cc(Br)c(S(=O)(=O)NCCCN3CCCCC3)cc21	none (no result: ATG4B inh, TCR-CD3 inh, HTRA1 inhibitor)
CCOC(=O)C(NC(=O)CCl)(Nc1sc(C)c(CC)c1C#N)C(F)(F)F (centres undefined)	PRMT1 inh 22
COc1cc2cc(C(=O)N/N=C/c3ccc(F)cc3)[nH]c2cc1OC	none
O=C(NCc1ccccc1)c1nc(S(=O)(=O)Cc2ccccc2)ncc1Cl	PRMT1 inh 23
Cc1cccc(N/C=C/c2onc(C)c2[N+](=O)[O-])c1	none
COc1cc(N/N=C(\C)c2ccc(O)c(C)c2)nc(-c2ccccc2)n1	none
COc1ccc(Cl)cc1NC(=O)CSc1nnc(Cc2ccc(C)cc2)c(=O)[nH]1	PRMT1 inh 24
CCOc1ccccc1C(O)C1=CC(=O)c2ccccc2C1=O (centres undefined)	ABHD4 inh 43
Oc1ccc2ccccc2c1/C=N/c1nccs1	none
COC(=O)c1cccc(NC(=O)/C(=C\c2ccco2)NC(=O)c2ccco2)c1	PRMT1 inh 25 (no result: ATG4B inh)
COC(=O)[C@]12C[C@H](CC(=O)NCCCCc3ccccc3)C(=O)N(Cc3ccc(Cl)cc3Cl)C1=C[C@H](C(C)C)O[C@@H]2C1CC1	none (no result: ATG4B inh, TCR-CD3 inh, HTRA1 inhibitor)
N#Cc1sc2nc(-c3ccccc3)cc(-c3ccco3)c2c1N	HTRA1 inhibitor 43
Cc1ccc(CN2CCCN(Cc3c(F)cccc3Cl)S2(=O)=O)cc1	none
CCc1ccc(S(=O)(=O)/N=C2\C=C(Nc3ccc(C(=O)O)cc3)C(=O)c3ccccc32)cc1	ABHD4 inh 54
CN(C)CCCn1c(SCC(=O)N2CC(=O)Nc3ccccc32)nc2ccccc2c1=O	PRMT1 inh 21
CC1CCC2(CCC(=O)N2C[C@@H](O)c2ccccc2)CC1 (some centres undefined)	none (no result: ATG4B inh, TCR-CD3 inh, HTRA1 inhibitor)
COCCN=C1NN=C(c2ccc(NC(C)=O)cc2)CS1	PRMT1 inh 22
COc1cc(C(=S)N2CCCC2)cc(Cl)c1OCC(=O)Nc1ccc(C)cc1C	PRMT1 inh 22
Cc1ccc(S(=O)(=O)N2c3ccccc3C[C@H]2CC=C(c2ccccc2)c2ccccc2)cc1	none (no result: ATG4B inh, TCR-CD3 inh, HTRA1 inhibitor)
COc1cc(-c2c(C(=O)c3ccccc3)[nH]c(N)c2C(=O)NCCc2c[nH]c3ccccc23)ccc1F	none (no result: ATG4B inh, HTRA1 inhibitor)
CCOC(=O)c1c(N2C(=O)CC(Sc3ccccc3C(=O)O)C2=O)sc(C)c1C (centres undefined)	PRMT1 inh 49
Cc1ccc(OCc2n[nH]c(=S)n2-c2ccc(Cl)cc2)cc1	none
COCCCN1C(=O)[C@H](CC(=O)NCc2ccc(C)o2)[C@]2(C(=O)OC)CCCCC=C12	none (no result: ATG4B inh, TCR-CD3 inh, HTRA1 inhibitor)
CCN1C(=O)/C(=C2\SC(=S)N(NC(=O)c3cccnc3)C2=O)c2ccccc21	PRMT1 inh 21
Cc1ccc(CNC(=O)c2cn(C)c(=O)c3c2c2ccccc2n3C)o1	PRMT1 inh 22
COCCCN(C(=O)CSc1nc2ccccc2c(=O)n1C)c1c(N)n(Cc2ccccc2)c(=O)[nH]c1=O	PRMT1 inh 23
CCC(c1nnc(SCC(=O)NCCc2ccc(Cl)cc2Cl)o1)N(C)C (centres undefined)	PRMT1 inh 21
CCN1C=CC2=C(C#N)C(N)C(C#N)(C#N)C(c3ccccc3C(F)(F)F)C2C1 (centres undefined)	PRMT1 inh 22
N#Cc1ccc2nc(-c3ccc(CN4CCC5(CC4)CNc4ccccc45)cc3)c(-c3ccccc3)nc2c1	none (no result: ATG4B inh, HTRA1 inhibitor)
Cc1nc2ccccc2c(=O)n1-c1cccc(NC(=O)c2cccs2)c1	none
CCC(=O)c1ccc(OCC(=O)OCC(=O)Nc2ccc3c(c2)OCCO3)cc1	none
COCCNc1nc(NCc2cccc(OC)c2)c2sccc2n1	none (no result: ATG4B inh, HTRA1 inhibitor)

High-throughput results: PubChem, several laboratories
